High-throughput results from PubChem BioAssay.
Rows were chosen to be rich in hits. Some 2.4% of all compounds tested hit in one or more screens of this group.
S1P4 agonist: agonists of human S1P4 receptor. hit rate 0.35% among 220,000. S1P4-expressing cell line, agonist reporter assay. AID 1509. activation, % at 4.98 µM. O95977; in the data active means activation above about 11%;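 further: 0% = DMSO vehicle and 100% = reference agonist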
Target sequence (O95977 whole entry, looked up): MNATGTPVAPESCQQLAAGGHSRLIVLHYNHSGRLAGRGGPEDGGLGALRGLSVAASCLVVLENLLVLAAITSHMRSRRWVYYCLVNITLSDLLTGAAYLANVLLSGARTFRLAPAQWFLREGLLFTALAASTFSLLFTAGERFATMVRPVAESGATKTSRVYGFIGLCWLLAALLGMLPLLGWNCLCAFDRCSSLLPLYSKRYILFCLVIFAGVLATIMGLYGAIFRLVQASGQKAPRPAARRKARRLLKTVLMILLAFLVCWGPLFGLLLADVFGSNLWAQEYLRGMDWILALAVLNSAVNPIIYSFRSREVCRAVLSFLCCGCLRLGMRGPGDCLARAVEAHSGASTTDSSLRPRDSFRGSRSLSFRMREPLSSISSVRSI
NPY Y2 blocker: NPY-Y2 (human) receptor antagonism; P49146; AID 793; inhibition, % at 2.7 µM; hit rate 0.99% among 140,000; NPY-Y2 expressing cells, antagonist mode;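 further: 0% = vehicle with agonist challenge and 100% = reference antagonist with challenge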
NPY-Y1 antag: NPY-Y1 (human) receptor antagonism; P25929; HEK293-CNG Y1 cells, membrane potential fluorescence; NPY at EC95, then isoproterenol; inhibition, % at 3.6 µM; hit rate 1% among 200,000;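 active means inhibition above the campaign mean inhibition of all tested compounds plus 3 SD, cut at about 20% in these data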;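 further: 0% = DMSO wells given NPY plus isoproterenol and 100% = isoproterenol alone without NPY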
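Test system – HEK293 Y1/CNG channel cell line · Also added – NPY agonist 25 nM, then isoproterenol 1 µM plus Ro 20-1724 25 µM · Compound dosing – one concentration, 3.6 µM, in 0.4% DMSO · Schedule – compound incubation 1 h at room temperature, readout 45 min post-stimulation · Technique – fluorescence, membrane potential probe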
NPY-Y1 PAM-ag: potentiators or agonists of human neuropeptide Y receptor Y1 | P25929 | NPY-Y1 expressing cells, potentiator/agonist activation | activation, % at 3.6 µM | hit rate 0.37% among 220,000 | AID 1304; in the data active means activation above about 33%, passing the limit was not always enough;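 further: cells stimulated with NPY at EC10 then isoproterenol at EC100; 0% = low agonist plus stimulus and 100% = saturating agonist plus stimulus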
S1P4 antag: blocks the human S1P4 receptor. O95977. S1P4-expressing cells, antagonist mode, reporter read-out. inhibition, % at 4.98 µM. hit rate 0.26% among 220,000; in the data active means inhibition above about 29%;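 further: 0% = wells stimulated with agonist and 100% = vehicle wells without agonist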
NPY2 pot ag: human NPY-Y2 potentiation or agonism, primary screen. P49146. cells expressing NPY-Y2, potentiator/agonist read-out. activation, % at 3.6 µM. hit rate 0.45% among 220,000. AID 1359; in the data active means activation above about 27%;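 further: cells stimulated with NPY near EC25 plus isoproterenol at EC100; 0% = vehicle plus submaximal agonist and 100% = vehicle plus saturating agonist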
NPY-Y1 ant conf: human NPY-Y1 antagonism, confirmation; AID 1254; HEK293-CNG NPY-Y1, membrane potential fluorescence, cAMP; NPY challenge against isoproterenol-raised cAMP; inhibition, % at 3.6 µM; hit rate 21% among 1,200; shares compounds with NPY-Y1 antag; in the data active means inhibition above about 20%;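 further: 0% = vehicle with agonist plus stimulus and 100% = stimulus alone without agonist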
NPY-Y2 antag ct: antagonizes human NPY-Y2, counter-screen to NPY-Y1 antagonists | HEK293 NPY-Y2 CNG membrane potential fluorescence, antagonism; cells given NPY, then isoproterenol | hit rate 28% among 1,200 | inhibition, % at 3.6 µM | shares compounds with NPY-Y1 antag;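 further: 0% = DMSO with agonist challenge and 100% = reference antagonist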
Numbers without * were called inactive; . = no result shown. Unless noted, no stated cut-off is given here; in the data, active means inhibition above about 17%; inactive means the rest.

SMILES	S1P4 agonist	NPY Y2 blocker	NPY-Y1 antag	NPY-Y1 PAM-ag	S1P4 antag	NPY2 pot ag	NPY-Y1 ant conf	NPY-Y2 antag ct
CC(NCc1ccc(-c2ccccc2)cc1)C(O)c1ccccc1 (configuration not stated)	-1	10	20*	-78	-10	-28	18	29*
Cc1ccc(-c2cc(C(F)(F)F)n3ncc(C(=O)O)c3n2)cc1	0	2	21*	-2	-9	-10	2	3
COC(=O)c1ccc(C(C(=O)NC2CCCCC2)N(CCc2ccccc2)C(=O)Cc2cccs2)cc1 (configuration not stated)	1	2	2	-17	-5	11	.	.
CCOC(=O)c1c(CSc2ccccc2)n(C)c2ccc(O)c(CN3CCOCC3)c12	2	.	38*	-57	-16	-36	30*	9
CCN(Cc1ccccc1)C(=O)c1nn(-c2ccc(OC)cc2)c(=O)c2c1c1ccccc1n2C	0	.	38*	-36	-12	-9	43*	24*
COC(=O)C1Cc2ccccc2CN1C(=O)CCl (configuration not stated)	1	.	1	11	-5	-3	.	.
O=C(CSc1ncn[nH]1)Nc1cc(S(=O)(=O)N2CCCC2)ccc1Cl	1	.	2	-1	-7	16	.	.
CCN(c1cccc(C(F)(F)F)c1)S(=O)(=O)c1ccc2c(c1)CCN2C(=O)C1CC1	-4	14	24*	-50	-5	-8	14	13
NC(N)=NCC(O)CN(c1ccccc1)c1ccccc1 (configuration not stated)	0	.	.	-2	10	-28	.	.
O=C(CCC(=O)OCc1ccc([N+](=O)[O-])cc1)Nc1ccccc1Cl	1	.	3	9	-10	-1	.	.
COC(=O)c1c(C)[nH]c(C)c1-c1ccccc1Cl	3	3	4	0	-2	19	.	.
CCN(C(=O)c1ccc(C)c(Br)c1)c1ccccc1	-1	.	6	1	1	5	.	.
N#Cc1ccc(OCc2noc(-c3ccsc3)n2)cc1	-1	.	.	0	-5	-1	.	.
CCOC(=O)c1c(NC(=O)C(F)(OC)C(F)(F)F)sc(C(=O)N2CCCCC2)c1C (configuration not stated)	1	2	22*	-15	7	9	9	4
COc1cccc(C(C(=O)NC2CCCC2)N(CC2CCCO2)C(=O)Cc2cccs2)c1 (configuration not stated)	1	.	26*	12	-13	-10	8	8
N#CC(C#N)=C1NC2(CCCC2)Cc2ccccc21	2	6	2	-6	-32	5	.	.
COc1cc2c(cc1NC(=O)c1ccc(C(C)(C)C)cc1)CCCC2	3	10	32*	-73	-10	-37	20	45*
COc1ccc(/C=C/C(=O)NCC(=O)N/N=C(/CCC(=O)O)c2ccccc2)cc1	0	.	.	9	-7	-5	.	.
Cc1nn(S(=O)(=O)c2ccccc2)c(C)c1Sc1ccc([N+](=O)[O-])cc1	-1	7	24*	-4	3	7	6	4
Cc1cc(C(=O)COC(=O)c2ccccc2O)c(C)n1Cc1cccs1	-2	13	12	-6	0	-7	.	.
COc1ccc(OCC(=O)N/N=C/C=C/c2ccccc2)cc1	0	9	23*	-15	-14	-16	6	11
Cc1cccc(C)c1OC1(c2ccccc2)OC(=O)c2ccccc21 (configuration not stated)	1	11	22*	-10	-13	-20	6	7
Cc1ccc2c(c1)C1(C)C(C(C)(C)N2C=O)C1(Cl)Cl (configuration not stated)	0	.	.	4	-2	-4	.	.
Cc1cccc(C)c1OCCn1nc(C(=O)O)c2ccccc2c1=O	1	10	24*	-35	-2	-30	17	23*
CC(C)(C)n1nnnc1C(c1cccnc1)N(Cc1ccccc1)Cc1cccs1 (configuration not stated)	1	9	21*	7	-4	-9	4	5
SMILES	S1P4 agonist	NPY Y2 blocker	NPY-Y1 antag	NPY-Y1 PAM-ag	S1P4 antag	NPY2 pot ag	NPY-Y1 ant conf	NPY-Y2 antag ct
COc1cccc(NC(=O)C(c2ccccc2)N2CCCC2)c1 (configuration not stated)	-1	.	10	-21	-4	1	.	.
Cn1c(=O)cc(SCC(=O)NCCCN2CCN(c3ccccc3F)CC2)c2ccccc21	1	11	21*	-22	-18	-4	6	2
CCC(C)NC(=O)Cn1c(=O)n(CCCCCC(=O)Nc2ccccc2)c(=O)c2sccc21 (configuration not stated)	0	3	0	-29	-15	-4	.	.
CCOC(=O)c1c(NC(=O)Cc2cccs2)sc(C)c1C	2	7	21*	-52	1	-17	3	3
CC1(C)Cc2c(sc3nc4n(-c5ccccc5)cnn4c(=O)c23)CO1	1	.	.	-1	-14	-15	.	.
CCOC(=O)c1c(NC(=O)c2ccco2)n(C2CCCCC2)c2nc3ccccc3nc12	3	10	25*	3	-2	8	-3	-2
Cc1cc(C)nc(NC(=O)CSc2nc3ccccc3s2)n1	0	2	2	-23	-3	-1	.	.
CCN1/C(=C/C(C)=C/c2sc3ccccc3[n+]2CC)Sc2ccccc21	0	.	106*	-12	-5	4	79*	53*
COCCn1c(-c2ccc(Br)cc2)nc2oc3cc(OC)ccc3c(=O)c2c1=O	-2	.	.	3	1	-7	.	.
Oc1ccc(Cl)cc1C1=Nc2ccccc2N=C(c2ccco2)C1	2	1	3	-1	5	11	.	.
CCOC(=O)c1cc2ccccc2n1CCN(CC)CC	-4	12	25*	-25	-10	-28	5	16
O=C(COc1cccc(Cl)c1)Nc1cc(S(=O)(=O)N2CCOCC2)ccc1N1CCOCC1	-1	.	.	13	-4	-13	.	.
O=C(CSc1ccc2c(c1)OCCO2)NCCc1ccc(Cl)cc1Cl	-3	12	20*	-44	4	-21	8	7
OC(COc1c(F)cc(Br)cc1F)CN1CCN(c2ccc(F)cc2)CC1 (configuration not stated)	0	7	20*	-23	-2	2	4	9
COn1c(SCc2ccc(Cl)cc2)nc2ccccc2c1=O	0	10	38*	-52	-8	-16	27*	21*
COc1ccc(C(=O)Nc2cccc3cccnc23)cc1OC	2	3	8	-29	-16	-1	.	.
CN(CCOC(=O)c1cccc(F)c1)Cc1ccccc1	1	3	26*	-2	-16	-2	1	3
